# Reference: ChEMBL document CHEMBL4145497, “Discovery of 2-aminothiazolyl berberine derivatives as effectively antibacterial agents toward clinically drug-resistant Gram-negative Acinetobacter baumanii” (Eur J Med Chem, 2018)
# Active and inactive are the calls of the source. The calls are words filed in the database; no cut-off is given here.
# Tests used:
# [1] = Aqueous solubility of the compound in phosphate buffer at pH 7.4 after 3 hrs by UV detection assay; type: physicochemical
# How it was run: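 Water solubility measured at physiological pH, with berberine as the control.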
# [2] = test system: Pichia norvegensis; assay: Antifungal activity against Candida mycoderma ATCC 96918 by CLSI two fold serial dilution method; type: functional
# [3] = test system: Candida parapsilosis; assay: Antifungal activity against Candida parapsilosis ATCC 22019 by CLSI two fold serial dilution method; type: functional; details: Lodderomyces parapsilosis
# [4] = test system: Cyberlindnera jadinii; assay: Antifungal activity against Candida utilis ATCC 9950 by CLSI two fold serial dilution method; type: functional; details: Williopsis jadinii
# [5] = test system: Aspergillus flavus; assay: Antifungal activity against Aspergillus flavus ATCC 204304 by CLSI two fold serial dilution method; type: functional
# [6] = test system: Pseudomonas aeruginosa; assay: Antibacterial activity against Pseudomonas aeruginosa ATCC 27853 after 18 to 24 hrs by CLSI two fold serial dilution method; type: functional
# [7] = test system: Bacillus subtilis; assay: Antibacterial activity against Bacillus subtilis ATCC 21216 after 18 to 24 hrs by CLSI two fold serial dilution method; type: functional
# [8] = test system: Micrococcus luteus; assay: Antibacterial activity against Micrococcus luteus ATCC 4698 after 18 to 24 hrs by CLSI two fold serial dilution method; type: functional
# [9] = test system: Candida albicans; assay: Antifungal activity against Candida albicans ATCC 76615 by CLSI two fold serial dilution method; type: functional
# [10] = test system: Saccharomyces cerevisiae; assay: Antifungal activity against Saccharomyces cerevisiae ATCC 9763 by CLSI two fold serial dilution method; type: functional
# [11] = test system: Staphylococcus aureus; assay: Antibacterial activity against Staphylococcus aureus ATCC 25923 after 18 to 24 hrs by CLSI two fold serial dilution method; type: functional
# [12] = test system: Escherichia coli; assay: Antibacterial activity against Escherichia coli DH52 after 18 to 24 hrs by CLSI two fold serial dilution method; type: functional
# [13] = test system: Acinetobacter baumannii; assay: Bactericidal activity against drug-resistant Acinetobacter baumannii assessed as reduction in number of viable bacterial load at 8 nmol/ml with in 2 hrs by time kill assay; type: functional
# [14] = test system: Acinetobacter baumannii; assay: Antibacterial activity against drug-resistant Acinetobacter baumannii at 0.7 ug/ml measured 12 hrs post 10 serial passages; type: functional, organism-based
# [15] = test system: Acinetobacter baumannii; assay: Induction of membrane permeabilization in drug-resistant Acinetobacter baumannii at 0.024 umol/ml incubated for 1 hr measured up to 120 mins by propidium iodide staining-based fluorescence spectra analysis; type: functional, organism-based
# [16] = Cytotoxicity against human LO2 cells assessed as cell viability at 1.5625 to 100 ug/ml after 48 hrs by MTT assay relative to control; type: cell-based, L02; details: read-out: Activity
# How it was run: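 Human hepatocyte LO2 cells exposed to compound across a concentration range for 48 h; viability read by colorimetric MTT assay; standard deviation from three independent experiments.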
# [17] = test system: Candida tropicalis; assay: Antifungal activity against drug-resistant Candida tropicalis by CLSI two fold serial dilution method; type: functional
# [18] = test system: Acinetobacter baumannii; assay: Antibacterial activity against drug-resistant Acinetobacter baumannii after 18 to 24 hrs by CLSI two fold serial dilution method; type: functional
# [19] = test system: Escherichia coli; assay: Potency index, ratio of norfloxacin MIC to compound MIC for antibacterial activity against Escherichia coli DH52; type: functional
# [20] = test system: Escherichia coli; assay: Antibacterial activity against drug-resistant Escherichia coli after 18 to 24 hrs by CLSI two fold serial dilution method; type: functional
# [21] = test system: Staphylococcus aureus; assay: Antibacterial activity against methicillin-resistant Staphylococcus aureus N315 after 18 to 24 hrs by CLSI two fold serial dilution method; type: functional
# [22] = test system: Enterococcus faecalis; assay: Antibacterial activity against drug-resistant Enterococcus faecalis after 18 to 24 hrs by CLSI two fold serial dilution method; type: functional
# [23] = test system: Klebsiella pneumoniae; assay: Antibacterial activity against drug-resistant Klebsiella pneumoniae after 18 to 24 hrs by CLSI two fold serial dilution method; type: functional
# [24] = test system: Pseudomonas aeruginosa; assay: Antibacterial activity against drug-resistant Pseudomonas aeruginosa after 18 to 24 hrs by CLSI two fold serial dilution method; type: functional
# [25] = test system: Aspergillus fumigatus; assay: Antifungal activity against drug-resistant Aspergillus fumigatus by CLSI two fold serial dilution method; type: functional
# [26] = test system: Candida albicans; assay: Antifungal activity against drug-resistant Candida albicans by CLSI two fold serial dilution method; type: functional
# [27] = test system: Micrococcus luteus; assay: Potency index, ratio of berberine MIC to compound MIC for antibacterial activity against Micrococcus luteus ATCC 4698; type: functional
solubility at 3 h [1] [µg/mL],MIC [2] [µM],MIC [3] [µM],MIC [4] [µM],MIC [5] [µM],MIC [6] [µM],MIC [7] [µM],MIC [8] [µM],MIC [9] [µM],MIC [10] [µM],MIC [11] [µM],MIC [12] [µM],Compound,further results
374 to 3190,60,60,470,950,240,470,240,470,950,240,950,COc1cc(/C=N/Nc2nccs2)c2c(c1OCc1ccccc1)CN1CCc3cc4c(cc3C1C2)OCO4 (configuration not stated),
374 to 3190,210,110,420,420,110,210,420,420,840,110,110,COc1cc(/C=N/Nc2nccs2)c2c(c1OCc1ccc(Cl)c(Cl)c1)CN1CCc3cc4c(cc3C1C2)OCO4 (configuration not stated),
374 to 3190,450,60,220,890,220,450,220,450,890,450,110,COc1cc(/C=N/Nc2nccs2)c2c(c1OCc1ccc(Cl)cc1)CN1CCc3cc4c(cc3C1C2)OCO4 (configuration not stated),
7020 to 10200,520,70,130,260,260,520,130,130,1040,30,130,C=CCOc1c(OC)cc(/C=N/Nc2nccs2)c2c1CN1CCc3cc4c(cc3C1C2)OCO4 (configuration not stated),
7020 to 10200,520,30,520,1040,130,260,260,260,520,130,130,COc1cc(/C=N/Nc2nccs2)c2c(c1OCCO)CN1CCc3cc4c(cc3C1C2)OCO4 (configuration not stated),
374 to 3190,460,230,460,920,460,460,230,230,920,60,230,COc1cc(/C=N/Nc2nccs2)c2c(c1OCc1ccccc1F)CN1CCc3cc4c(cc3C1C2)OCO4 (configuration not stated),
10200,540,30,540,540,70,530,530,70,1070,70,70,CCOc1c(OC)cc(/C=N/Nc2nccs2)c2c1CN1CCc3cc4c(cc3C1C2)OCO4 (configuration not stated),
374 to 3190,220,7,440,870,50,110,220,220,440,110,440,COc1cc(/C=N/Nc2nccs2)c2c(c1OCc1ccc([N+](=O)[O-])cc1)CN1CCc3cc4c(cc3C1C2)OCO4 (configuration not stated),
1660,140,40,280,280,140,140,70,140,570,140,280,COc1cc(/C=N/Nc2nccs2)c2c(c1O)CN1CCc3cc4c(cc3C1C2)OCO4 (configuration not stated),
374 to 3190,120,30,230,460,230,230,60,230,460,110,460,COc1cc(/C=N/Nc2nccs2)c2c(c1OCc1ccc(F)cc1)CN1CCc3cc4c(cc3C1C2)OCO4 (configuration not stated),Ratio [27]: 12
7020 to 10200,130,20,520,1050,260,260,260,70,1050,130,260,COc1cc(/C=N/Nc2nccs2)c2c(c1OCC#N)CN1CCc3cc4c(cc3C1C2)OCO4 (configuration not stated),
61,430,220,220,430,220,220,220,220,430,110,220,CCCCCCCCCCOc1c(OC)cc(/C=N/Nc2nccs2)c2c1CN1CCc3cc4c(cc3C1C2)OCO4 (configuration not stated),
7020 to 10200,250,8,250,510,250,250,250,250,510,60,60,CCCCOc1c(OC)cc(/C=N/Nc2nccs2)c2c1CN1CCc3cc4c(cc3C1C2)OCO4 (configuration not stated),
374 to 3190,110,110,450,890,450,220,890,450,890,110,450,COc1cc(/C=N/Nc2nccs2)c2c(c1OCc1ccccc1Cl)CN1CCc3cc4c(cc3C1C2)OCO4 (configuration not stated),

Compound,solubility at 3 h [1] [µg/mL],MIC [2] [µM],MIC [3] [µM],MIC [4] [µM],MIC [5] [µM],MIC [6] [µM],MIC [7] [µM],MIC [8] [µM],MIC [9] [µM],MIC [10] [µM],MIC [11] [µM],MIC [12] [µM],further results
COc1cc(/C=N/Nc2nccs2)c2c(c1OCc1ccc(Cl)cc1Cl)CN1CCc3cc4c(cc3C1C2)OCO4 (configuration not stated),1900,420,7,210,420,210,210,110,420,840,110,840,Activity [13]: >3 deltalog10CFU/ml; Activity [14]: Active; Activity [15]: Active; viability at 48 h [16]: > 80.5%
CCCCCCOc1c(OC)cc(/C=N/NC(N)=S)c2c1CN1CCc3cc4c(cc3C1C2)OCO4 (configuration not stated),,250,60,250,250,60,130,250,60,500,130,30,MIC [17]: 60 µM; MIC [18]: 60 µM; Ratio [19]: 53; MIC [20]: 30 µM; MIC [21]: 130 µM; MIC [22]: 30 µM; MIC [23]: 130 µM; MIC [24]: 60 µM; MIC [25]: 130 µM; MIC [26]: 60 µM
CCCCCCCCCCOc1c(OC)cc(/C=N/NC(N)=S)c2c1CN1CCc3cc4c(cc3C1C2)OCO4 (configuration not stated),,230,110,450,450,230,230,230,60,230,30,30,MIC [17]: 30 µM; MIC [18]: 10 µM; Ratio [19]: 53; MIC [20]: 30 µM; MIC [21]: 30 µM; MIC [22]: 30 µM; MIC [23]: 230 µM; MIC [24]: 230 µM; MIC [25]: 7 µM; MIC [26]: 60 µM
